Active and inactive are the calls of the source. The rule behind the calls is not given here.
How the values were obtained:
[1] = system: Radical scavenging activity; assay: Antioxidant activity assessed as DPPH radical scavenging activity by spectrophotometric analysis; assay type: functional
In short: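 DPPH in ethanol (about 1.00 absorbance at 517 nm). Compound in DMSO (0.1 mL) was added to 1.9 mL of radical solution at 37.5 or 75.0 μM final, depending on compound. Absorbance decay was followed at 25 °C. The rate constant k was calculated from the initial reaction rate at t = 0.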

[2] = Antioxidant activity assessed as inhibition of AAPH-induced oxidation of DNA at 200 uM by spectrophotometric analysis; assay type: functional
[3] = Antioxidant activity assessed as ABTS radical scavenging activity after 16 hrs by spectrophotometric analysis; assay type: functional
In short: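 Radical cation pre-formed over 16 h, then diluted in ethanol to about 0.70 absorbance at 734 nm. Compound in DMSO (0.1 mL) was added to 1.9 mL of radical solution at 7.5 μM final. Absorbance decay was recorded at 25 °C. The rate constant k was derived from the initial rate (t = 0).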

[4] = Antioxidant activity assessed as inhibition of AAPH-induced oxidation of DNA measured as TBARS formation by spectrophotometric analysis; assay type: functional
In short: (§1)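 DNA sodium salt (2.0 mg/mL) with 40 mM AAPH in phosphate buffer (8.1 mM Na2HPO4, 1.9 mM NaH2PO4, 10.0 mM EDTA), with various compound concentrations in DMSO; DMSO-only blank. Samples were heated at 37 °C. TBARS was read at 535 nm. The inhibition period was taken at the crossing of tangents, then plotted against concentration.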

[5] = Antioxidant activity assessed as galvinoxyl radical scavenging activity by spectrophotometric analysis; assay type: functional
In short: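 Galvinoxyl in ethanol, absorbance about 1.00 at 428 nm. Compound in DMSO (0.1 mL) was added to 1.9 mL of radical solution at 7.5 or 75.0 μM final, depending on compound. Absorbance decay was recorded at 25 °C. The rate constant k was derived from the initial rate at t = 0.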

[6] = Antioxidant activity assessed as inhibition of AAPH-induced oxidation of DNA by spectrophotometric analysis; assay type: functional; in short: as §1
[7] = Antioxidant activity assessed as inhibition of AAPH-induced oxidation of DNA at 100 uM by spectrophotometric analysis
[8] = Antioxidant activity assessed as inhibition of AAPH-induced oxidation of DNA at 100 uM by spectrophotometric analysis; assay type: functional
In short: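 Oxidation of 2.0 mg/mL DNA by 40 mM AAPH in phosphate/EDTA buffer at 37 °C, with compound at 100 μM (DMSO vehicle; DMSO-only control). TBARS was monitored at 535 nm (ε 1.56 × 10^5 M⁻¹ cm⁻¹), and its formation rate d[TBARS]/dt was expressed in nM min⁻¹.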

Compound	K [1] [×10³ /M/s]	Activity [2]	K [3] [×10³ /M/s]	Activity [4] [nM/min]	K [5] [×10³ /M/s]	Activity [6]	Activity [7]	Activity [8]
Oc1ccc2c(c1)SC=C(c1ccccc1)O2	0.0071	Active	4.89	5.2	–	–	–	–
Cc1c(C)c2c(c(C)c1O)CCC(C)(C(=O)O)O2 (stereo unspecified)	0.353	–	29.2	–	1.7	–	–	–
COc1ccc2c(c1)SCC(c1ccc(O)cc1)O2 (stereo unspecified)	–	Active	0.202	4.2	–	–	–	–
Oc1ccc(C2CSc3cc(O)ccc3O2)cc1 (stereo unspecified)	0.043	–	8.92	–	0.025	Active	–	–
COc1ccc2c(c1)SCC(c1ccc(O)c(O)c1)O2 (stereo unspecified)	2.2	–	390	–	2.54	Active	–	–
Oc1ccc2c(c1)SCC(c1ccc(O)c(O)c1)O2 (stereo unspecified)	1.18	–	11.7	–	0.52	Active	–	–
Oc1ccc2c(c1)OC(c1ccc(O)c(O)c1)CS2 (stereo unspecified)	1.61	–	16.7	–	0.57	Active	–	–
COc1ccc2c(c1)OC(c1ccc(O)cc1)CS2 (stereo unspecified)	–	–	0.168	–	–	Active	–	–
Oc1ccc(C2CSc3ccc(O)cc3O2)cc1 (stereo unspecified)	0.069	–	10.8	4.1	0.034	–	Active	Active
COc1ccc2c(c1)SC=C(c1ccc(O)cc1)O2	0.031	Active	8.14	5.8	–	–	–	–
Oc1ccccc1O	1.3	–	2.58	–	1.78	–	–	–

Source: ChEMBL document CHEMBL3259602, “Thiaflavan scavenges radicals and inhibits DNA oxidation: a story from the ferrocene modification” (Eur J Med Chem, 2014)
